Tests used:
[1] = biological target: T1, Transient receptor potential cation channel subfamily M member 5 (Homo sapiens, UniProt Q9NZQ8); test: Agonist activity at human TRPM5 expressed in CHO-K1 cells maintained at 80 mV final holding potential by syncroPatch assay; assay type: cell-based
T1 sequence (Q9NZQ8 whole entry): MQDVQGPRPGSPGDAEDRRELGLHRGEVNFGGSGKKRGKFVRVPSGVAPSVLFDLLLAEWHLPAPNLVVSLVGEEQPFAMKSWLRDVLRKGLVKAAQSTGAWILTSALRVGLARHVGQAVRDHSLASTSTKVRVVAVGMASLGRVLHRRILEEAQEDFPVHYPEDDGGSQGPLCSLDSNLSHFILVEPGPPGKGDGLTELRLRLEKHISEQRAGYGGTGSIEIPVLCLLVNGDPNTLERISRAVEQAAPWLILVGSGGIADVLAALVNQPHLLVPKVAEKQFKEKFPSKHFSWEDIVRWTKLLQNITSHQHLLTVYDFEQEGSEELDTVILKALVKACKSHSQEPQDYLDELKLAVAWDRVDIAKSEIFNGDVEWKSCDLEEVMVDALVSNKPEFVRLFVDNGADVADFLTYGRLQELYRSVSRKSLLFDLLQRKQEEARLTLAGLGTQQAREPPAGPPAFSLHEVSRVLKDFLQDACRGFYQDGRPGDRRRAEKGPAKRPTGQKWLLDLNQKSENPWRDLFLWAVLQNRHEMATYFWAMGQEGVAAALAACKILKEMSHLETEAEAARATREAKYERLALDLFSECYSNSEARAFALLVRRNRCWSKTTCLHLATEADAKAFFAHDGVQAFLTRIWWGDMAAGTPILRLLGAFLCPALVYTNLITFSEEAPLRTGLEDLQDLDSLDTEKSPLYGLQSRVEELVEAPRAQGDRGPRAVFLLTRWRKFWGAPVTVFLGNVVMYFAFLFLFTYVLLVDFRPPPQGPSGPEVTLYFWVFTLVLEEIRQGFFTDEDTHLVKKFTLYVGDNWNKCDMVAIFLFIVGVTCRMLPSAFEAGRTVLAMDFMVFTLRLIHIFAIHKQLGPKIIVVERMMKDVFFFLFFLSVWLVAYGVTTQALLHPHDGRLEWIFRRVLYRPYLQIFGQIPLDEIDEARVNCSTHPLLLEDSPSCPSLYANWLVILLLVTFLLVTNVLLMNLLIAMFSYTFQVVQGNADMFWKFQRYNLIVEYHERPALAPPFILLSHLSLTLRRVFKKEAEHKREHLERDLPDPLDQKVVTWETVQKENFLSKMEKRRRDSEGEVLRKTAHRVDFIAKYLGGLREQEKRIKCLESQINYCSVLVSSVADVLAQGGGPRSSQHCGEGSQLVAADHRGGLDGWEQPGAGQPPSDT
Summary of the method: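 SyncroPatch 384 whole-cell recording at rt on CHO-K1 cells stably expressing human or mouse TRPM5. Intracellular solution had 2 mM Na-ATP and 5 μM free Ca2+. Cumulative doses 0.03–31.6 μM in 0.5% DMSO, 150 s each after 180 s vehicle. Current measured at the end of the +80 mV step, normalized to vehicle; pEC50 is the mean of ≥2 independent experiments.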

[2] = Intrinsic clearance in human liver microsomes assessed per mg protein incubated up to 30 mins in presence of NADPH by LC-MS/MS analysis; assay type: ADME, Microsome
[3] = Intrinsic clearance in mouse liver microsomes assessed per mg protein incubated up to 30 mins in presence of NADPH by LC-MS/MS analysis; assay type: ADME, Microsome

Compound | EC50 [1] | microsomal CLint [2] | microsomal CLint [3]
Cc1cc2sncc2cc1N(C)Cc1ncc(Cl)s1 | 5250 nM | 562 µL/min/mg | 748 µL/min/mg
Clc1snnc1CNc1ccc2sncc2c1 | 5250 nM | – | –
Cn1c(Cl)cnc1CN(CC1CCCCC1)c1ccc2sncc2c1 | > 31600 nM | – | –
Cc1cc(NCc2ncc(Cl)s2)cc2cnsc12 | > 31600 nM | 169 µL/min/mg | 434 µL/min/mg
CCN(Cc1ncc(Cl)n1C)c1ccc(Br)cc1 | 5130 nM | – | –
O=C(Nc1ccc2sncc2c1)c1ncc(Cl)s1 | > 31600 nM | – | –
Cc1nc(CNc2ccc3sncc3c2)sc1C | > 31600 nM | – | –
COc1ccc(N(C)Cc2ncc(Cl)n2C)cc1OC | > 31600 nM | – | –
Cn1ccnc1CNc1ccc2sncc2c1 | 5130 nM | – | –
c1ccc2sc(CNc3ccc4sncc4c3)nc2c1 | > 31600 nM | – | –
Cc1csc(CNc2ccc3sncc3c2)n1 | > 31600 nM | – | –
Clc1cnc(CNc2cc(Cl)c3sncc3c2)s1 | > 31600 nM | 150 µL/min/mg | 221 µL/min/mg
CC(C)c1cnc(CNc2ccc3sncc3c2)s1 | > 31600 nM | – | –
Cn1c(Cl)cnc1CN(Cc1ccccc1)c1ccc2sncc2c1 | > 31600 nM | – | –
CC(C)N(Cc1ncc(Cl)n1C)c1ccc2sncc2c1 | 5130 nM | – | –
Cn1nc(CNc2ccc3sncc3c2)cc1C(F)(F)F | > 31600 nM | – | –
Cn1c(Cl)cnc1CNc1ccc2scnc2c1 | 13500 nM | – | –
Cn1c(CNc2ccc(Cl)cc2)nc2ccccc21 | > 31600 nM | – | –

Compound | EC50 [1] | microsomal CLint [2] | microsomal CLint [3]
Cn1c(Cl)cnc1CN1CCc2ccccc21 | 22900 nM | – | –
Cn1c(Cl)cnc1CNc1ccc2c(c1)nnn2C | > 31600 nM | – | –
CC(C)(Nc1ccc2sncc2c1)c1ncc(Cl)s1 | > 31600 nM | 173 µL/min/mg | 250 µL/min/mg
Clc1cnc(CNc2cnc3sncc3c2)s1 | 6610 nM | 84 µL/min/mg | 163 µL/min/mg
c1csc(CNc2ccc3sncc3c2)n1 | 4680 nM | – | –
Cn1c(Cl)cnc1CN1CC(CO)Cc2cccc(F)c21 (configuration not stated) | 5010 nM | – | –
Cn1c(Cl)cnc1CNc1ccc2[nH]ncc2c1 | 6030 nM | – | –
Cn1c(Cl)cnc1CNc1ccc2ocnc2c1 | 16200 nM | – | –
Clc1cnc(CNc2cccc3sncc23)s1 | > 31600 nM | – | –
Cn1c(Cl)ccc1CNc1ccc2sncc2c1 | > 31600 nM | – | –
N#Cc1ccc(CNc2ccc3sncc3c2)s1 | > 31600 nM | – | –
Clc1cnc(CNc2ccc3sncc3c2)[nH]1 | > 31600 nM | – | –
CC(Nc1ccc2sncc2c1)c1ncc(Cl)s1 (configuration not stated) | 7590 nM | – | –
Cn1c(Cl)cnc1CNc1ccc2c(cnn2C)c1 | 5250 nM | – | –
Cn1c(CNc2ccc3sncc3c2)nc(Cl)c1Cl | > 31600 nM | – | –
Cn1c(Cl)cnc1CNc1ccc2[nH]cnc2c1 | > 31600 nM | – | –
Cc1nnc(CNc2ccc3sncc3c2)s1 | 19100 nM | – | –
CC(=O)N(Cc1ncc(Cl)n1C)c1ccc2sncc2c1 | > 31600 nM | – | –

Compounds with a lower EC50 [1], results first:

EC50 [1] | microsomal CLint [2] | microsomal CLint [3] | Compound
1450 nM | – | – | Clc1cnc(CNc2cccc3cnsc23)s1
575 nM | – | – | Cc1cnc(CNc2ccc3sncc3c2)s1
1740 nM | 178 µL/min/mg | 508 µL/min/mg | Cc1c(NCc2ncc(Cl)s2)ccc2sncc12
3020 nM | – | – | Cn1c(Cl)cnc1CNc1ccc2oncc2c1
2820 nM | – | – | CN(Cc1ncc(Cl)s1)c1cc2cnsc2cc1F
1620 nM | – | – | CN(Cc1ncc(Cl)s1)c1cc2cnsc2cc1Cl
85.1 nM | – | – | CN(Cc1ncc(Cl)n1C)c1ccc2cnsc2c1
2510 nM | – | – | Cn1ccnc1CNc1ccc(Cl)cc1OCCC(F)(F)F
24.5 nM | 149 µL/min/mg | 527 µL/min/mg | Clc1cnc(CNc2cc3cnsc3cc2Cl)s1
1380 nM | 202 µL/min/mg | 612 µL/min/mg | Fc1cc(NCc2ncc(Cl)s2)cc2cnsc12
1580 nM | 174 µL/min/mg | 258 µL/min/mg | Clc1cnc(CNc2ccc3sncc3c2Cl)s1
490 nM | – | – | FC(F)(F)c1cnc(CNc2ccc3sncc3c2)s1
309 nM | – | – | CN(Cc1ncc(Cl)n1C)c1cc2sncc2cc1Cl
1170 nM | 172 µL/min/mg | 421 µL/min/mg | Clc1cnc(CNc2ccc3sncc3n2)s1
158 nM | – | – | Cn1c(Cl)cnc1CN(CC1CC1)c1ccc2sncc2c1
97.7 nM | 142 µL/min/mg | 312 µL/min/mg | Fc1cc2sncc2cc1NCc1ncc(Cl)s1

EC50 [1] | microsomal CLint [2] | microsomal CLint [3] | Compound
158 nM | – | – | CN(Cc1ncc(Cl)n1C)c1ccc2sncc2c1
468 nM | 155 µL/min/mg | 93 µL/min/mg | Clc1cnc(CNc2cc3cnsc3cn2)s1
2750 nM | – | – | Clc1ccc(CNc2ccc3sncc3c2)s1
295 nM | – | – | Cn1c(Cl)cnc1CNc1ccc2cnsc2c1
28.8 nM | – | – | Fc1cc2cnsc2cc1NCc1ncc(Cl)s1
17.8 nM | – | – | Cc1cc2cnsc2cc1NCc1ncc(Cl)s1
38.9 nM | 157 µL/min/mg | 148 µL/min/mg | Cc1cc2sncc2cc1NCc1ncc(Cl)s1
102 nM | – | – | Cn1c(Cl)cnc1CNc1cc2sncc2cc1F
38 nM | – | – | Cc1cc2cnsc2cc1NCc1ncc(Cl)n1C
933 nM | 247 µL/min/mg | 448 µL/min/mg | Fc1c(NCc2ncc(Cl)s2)ccc2sncc12
447 nM | – | – | CN(Cc1ncc(Cl)s1)c1ccc2sncc2c1
468 nM | – | – | CCN(Cc1ncc(Cl)n1C)c1ccc2sncc2c1
457 nM | – | – | Cn1c(Br)cnc1CNc1ccc2sncc2c1
832 nM | 157 µL/min/mg | 763 µL/min/mg | Clc1cnc(COc2ccc3sncc3c2)s1
11.2 nM | – | – | Cn1c(Cl)cnc1CNc1cc2sncc2cc1Cl

Reference: ChEMBL document CHEMBL4823260, “From High-Throughput Screening to Target Validation: Benzo[d]isothiazoles as Potent and Selective Agonists of Human Transient Receptor Potential Cation Channel Subfamily M Member 5 Possessing In Vivo Gastrointestinal Prokinetic Activity in Rodents” (J Med Chem, 2021)
